Experiments:
Type in all cases: functional
Botrytis cinerea [1] = assay: Fungicidal activity against Botryotinia fuckeliana infected first-leaf stage of cucumber plant at 500 mg/l applied as spray after 4 to 5 days under green house conditions relative to control
Puccinia recondita [2] = assay: Fungicidal activity against Puccinia recondita infected first leaf stage of wheat plant at 500 mg/l applied as spray after 10 days under green house conditions relative to control
How it was run: (§1)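 Whole-plant greenhouse spray assay: sample dissolved in DMSO, diluted in water with Tween 20 (250 µg/mL), 50 mL sprayed over two pots; plants held 1 day before inoculation with P. recondita; controls got Tween 20 solution. Control value = (untreated − treated disease area)/untreated × 100; three replicates.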

Blumeria graminis [3] = assay: Fungicidal activity against Blumeria graminis infected first-leaf stage of barley plant at 500 mg/l applied as spray under green house conditions relative to control
Botrytis cinerea [4] = assay: Fungicidal activity against Botryotinia fuckeliana infected first-leaf stage of cucumber plant at 1000 mg/l applied as spray after 4 to 5 days under green house conditions relative to control
Phytophthora infestans [5] = assay: Fungicidal activity against Phytophthora infestans infected second leaf-stage of tomato plant at 1000 mg/l applied as spray after 4 days under green house conditions relative to control
Blumeria graminis [6] = assay: Fungicidal activity against Blumeria graminis infected first-leaf stage of barley plant at 1000 mg/l applied as spray under green house conditions relative to control
How it was run: (§2)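 Barley at fully expanded first leaf (four plants/pot) sprayed with test material (DMSO stock diluted in water with Tween 20 at 250 µg/mL), greenhouse 1 day, then dusted with E. graminis conidia from infected barley (8 treated pots per source pot). Controls got Tween 20 solution. Control value = (untreated − treated disease area)/untreated × 100; triplicate.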

Phytophthora infestans [7] = assay: Fungicidal activity against Phytophthora infestans infected second leaf-stage of tomato plant at 500 mg/l applied as spray after 4 days under green house conditions relative to control
Rhizoctonia solani [8] = assay: Fungicidal activity against Rhizoctonia solani infected in third leaf stage of rice plant at 1000 mg/l applied as spray after 5 days under green house conditions relative to control
How it was run: (§3)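 Rice at third leaf (three plants/pot) sprayed with sample in DMSO/Tween 20 (250 µg/mL) water; after 1 day inoculated by injecting at plant base R. solani inoculum (7-day wheat bran culture at 25 °C, macerated 500 g/L water). Held 5 days in lit chamber at 28 °C. Control value from diseased area against Tween-sprayed controls; triplicate.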

Puccinia recondita [9] = assay: Fungicidal activity against Puccinia recondita infected first leaf stage of wheat plant at 1000 mg/l applied as spray after 10 days under green house conditions relative to control; how it was run: as §1
Rhizoctonia solani [10] = assay: Fungicidal activity against Rhizoctonia solani infected in third leaf stage of rice plant at 500 mg/l applied as spray after 5 days under green house conditions relative to control
Pyricularia grisea [11] = assay: Fungicidal activity against Magnaporthe grisea infected second leaf stage of rice plant at 1000 mg/l applied as spray after 5 days under green house conditions relative to control
How it was run: (§4)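 Rice at second leaf (three plants/pot) sprayed with sample (DMSO, diluted in water with 250 µg/mL Tween 20), greenhouse 1 day. Inoculated with conidia (1 × 10^6 spores/mL), 24 h at 25 °C and 100% RH, then 5 days lit at 26 ± 2 °C and 85% RH. Severity scored; control value from diseased area against Tween-sprayed controls; triplicate.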

Pyricularia grisea [12] = assay: Fungicidal activity against Magnaporthe grisea infected second leaf stage of rice plant at 500 mg/l applied as spray after 5 days under green house conditions relative to control; how it was run: as §4
Rhizoctonia solani [13] = assay: Fungicidal activity against Rhizoctonia solani infected in third leaf stage of rice plant at 50 mg/l applied as spray after 5 days under green house conditions relative to control
Blumeria graminis [14] = assay: Fungicidal activity against Blumeria graminis infected first-leaf stage of barley plant at 50 mg/l applied as spray under green house conditions relative to control
Phytophthora infestans [15] = assay: Fungicidal activity against Phytophthora infestans infected second leaf-stage of tomato plant at 50 mg/l applied as spray after 4 days under green house conditions relative to control
Botrytis cinerea [16] = assay: Fungicidal activity against Botryotinia fuckeliana infected first-leaf stage of cucumber plant at 50 mg/l applied as spray after 4 to 5 days under green house conditions relative to control
Pyricularia grisea [17] = assay: Fungicidal activity against Magnaporthe grisea infected second leaf stage of rice plant at 50 mg/l applied as spray after 5 days under green house conditions relative to control
Puccinia recondita [18] = assay: Fungicidal activity against Puccinia recondita infected first leaf stage of wheat plant at 50 mg/l applied as spray after 10 days under green house conditions relative to control
Botrytis cinerea [19] = assay: Fungicidal activity against Botryotinia fuckeliana infected first-leaf stage of cucumber plant at 250 mg/l applied as spray after 4 to 5 days under green house conditions relative to control
How it was run: (§5)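 Cucumber at first leaf (one plant/pot) sprayed with sample in DMSO/Tween 20 (250 µg/mL) water; controls Tween 20 solution. After 1 day, leaf-sprayed with B. cinerea conidia (1 × 10^6 spores/mL; 15-day PDA culture, 20 °C), held 4-5 days at 20 °C. Control value calculated from diseased area against untreated plants; three replicates.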

Blumeria graminis [20] = assay: Fungicidal activity against Blumeria graminis infected first-leaf stage of barley plant at 125 mg/l applied as spray under green house conditions relative to control
Blumeria graminis [21] = assay: Fungicidal activity against Blumeria graminis infected first-leaf stage of barley plant at 250 mg/l applied as spray under green house conditions relative to control; how it was run: as §2
Pyricularia grisea [22] = assay: Fungicidal activity against Magnaporthe grisea infected second leaf stage of rice plant at 125 mg/l applied as spray after 5 days under green house conditions relative to control; how it was run: as §4
Puccinia recondita [23] = assay: Fungicidal activity against Puccinia recondita infected first leaf stage of wheat plant at 250 mg/l applied as spray after 10 days under green house conditions relative to control; how it was run: as §1
Botrytis cinerea [24] = assay: Fungicidal activity against Botryotinia fuckeliana infected first-leaf stage of cucumber plant at 125 mg/l applied as spray after 4 to 5 days under green house conditions relative to control; how it was run: as §5
Phytophthora infestans [25] = assay: Fungicidal activity against Phytophthora infestans infected second leaf-stage of tomato plant at 250 mg/l applied as spray after 4 days under green house conditions relative to control
Phytophthora infestans [26] = assay: Fungicidal activity against Phytophthora infestans infected second leaf-stage of tomato plant at 125 mg/l applied as spray after 4 days under green house conditions relative to control
Puccinia recondita [27] = assay: Fungicidal activity against Puccinia recondita infected first leaf stage of wheat plant at 125 mg/l applied as spray after 10 days under green house conditions relative to control; how it was run: as §1
Pyricularia grisea [28] = assay: Fungicidal activity against Magnaporthe grisea infected second leaf stage of rice plant at 250 mg/l applied as spray after 5 days under green house conditions relative to control; how it was run: as §4
Rhizoctonia solani [29] = assay: Fungicidal activity against Rhizoctonia solani infected in third leaf stage of rice plant at 250 mg/l applied as spray after 5 days under green house conditions relative to control; how it was run: as §3
Rhizoctonia solani [30] = assay: Fungicidal activity against Rhizoctonia solani infected in third leaf stage of rice plant at 125 mg/l applied as spray after 5 days under green house conditions relative to control; how it was run: as §3

| SMILES | Activity (Botrytis cinerea [1]) | Activity (Puccinia recondita [2]) | Activity (Blumeria graminis [3]) | Activity (Botrytis cinerea [4]) | Activity (Phytophthora infestans [5]) | Activity (Blumeria graminis [6]) | Activity (Phytophthora infestans [7]) | Activity (Rhizoctonia solani [8]) | Activity (Puccinia recondita [9]) | Activity (Rhizoctonia solani [10]) | Activity (Pyricularia grisea [11]) | Activity (Pyricularia grisea [12]) | other results |
| --- | --- | --- | --- | --- | --- | --- | --- | --- | --- | --- | --- | --- | --- |
| C=C1CCC2(C(C)C)CC12 (stereo not drawn) [SABINENE] | 0% | 0% | 0% | 0% | 0% | 0% | 0% | 0% | 0% | 0% | 0% | 0% |  |
| CN(C)S(=O)(=O)N(SC(F)(Cl)Cl)c1ccccc1 [DICHLOFLUANID] |  |  |  |  |  |  |  |  |  |  |  |  | Activity (Rhizoctonia solani [13]): 0%; Activity (Blumeria graminis [14]): 0%; Activity (Phytophthora infestans [15]): 0%; Activity (Botrytis cinerea [16]): 92%; Activity (Pyricularia grisea [17]): 0%; Activity (Puccinia recondita [18]): 0% |
| COc1cc(/C=C/C(=O)CC(=O)/C=C/c2ccc(O)c(OC)c2)ccc1O [CURCUMIN] | 40% | 100% | 0% | 70% | 100% | 0% | 100% | 85% | 100% | 63% | 0% | 0% | Activity (Botrytis cinerea [19]): 15%; Activity (Blumeria graminis [20]): 0%; Activity (Blumeria graminis [21]): 0%; Activity (Pyricularia grisea [22]): 0%; Activity (Puccinia recondita [23]): 76%; Activity (Botrytis cinerea [24]): 0%; Activity (Phytophthora infestans [25]): 85%; Activity (Phytophthora infestans [26]): 57%; Activity (Puccinia recondita [27]): 63%; Activity (Pyricularia grisea [28]): 0%; Activity (Rhizoctonia solani [29]): 45%; Activity (Rhizoctonia solani [30]): 26% |
| CC1(C)C2CCC1(C)C(O)C2 (stereo not drawn) [BORNEOL] | 0% | 0% | 0% | 0% | 0% | 0% | 0% | 0% | 0% | 0% | 0% | 0% |  |
| CC(C)=CC(=O)C[C@H](C)C1=CCC(C)=CC1 [TURMERONE] | 0% | 0% | 0% | 0% | 0% |  | 0% | 0% | 0% | 0% | 0% | 0% |  |
| CC12CCC(CC1)C(C)(C)O2 [EUCALYPTOL] | 0% | 0% | 0% | 0% | 0% | 0% | 0% | 0% | 0% | 0% | 0% | 0% |  |
| N#Cc1c(Cl)c(Cl)c(Cl)c(C#N)c1Cl [CHLOROTHALONIL] |  |  |  |  |  |  |  |  |  |  |  |  | Activity (Rhizoctonia solani [13]): 0%; Activity (Blumeria graminis [14]): 0%; Activity (Phytophthora infestans [15]): 95%; Activity (Botrytis cinerea [16]): 0%; Activity (Pyricularia grisea [17]): 0%; Activity (Puccinia recondita [18]): 0% |

Reference: ChEMBL document CHEMBL3046793, “Fungicidal property of Curcuma longa L. rhizome-derived curcumin against phytopathogenic fungi in a greenhouse” (2003)
